The values below come from ChEMBL document CHEMBL4513216, “Probing the Open Global Health Chemical Diversity Library for Multistage-Active Starting Points for Next-Generation Antimalarials” (ACS Infect Dis, 2020).

This series in a line: Toxicity liver stage against HepG2, at 10uM. Type of series: cell-based. The arrangement: test concentration 10 uM, cell line HepG2-A16-CD81EGFP. The settings on record: human, HepG2-A16-CD81EGFP cells; read-out: INHIBITION
A digest of the protocol:
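Uninfected HepG2-A16-CD81EGFP cells, 3 × 10^3 per well, 1536-well, plated on prespotted compound at 10 μM final, parasite-free screening media added to match infected plates; puromycin 10 μM positive, DMSO 0.5% negative; run in parallel with 48 h PbLuc assay at 37 °C, 5% CO2; viability by CellTiter-Glo luminescence, normalized to controls.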
As for `Cc1cc2ncn(C(=O)N3CCCCC3)c2cc1C`, the cytotoxicity at 10 µM turned out to be 10.3%. The same measure for `O=C1CO[C@H](c2ccc(NS(=O)(=O)c3ccccc3)cc2)[C@@H](CO)N1`: 2.17%. The same measure for `c1cnc2c(c1)nc1n2[C@@H](CNC2CCOCC2)COC1`: -4.8%; for `NC(=O)CC1c2cccnc2C(=O)N1Cc1ccccc1` (configuration not stated): -5.8%. For the compound `O=C(O)Cn1ccc(=O)c2ccccc21`, the cytotoxicity at 10 µM was -9.24%. The same measure for `Cc1nn(C)cc1C1CC(=O)Nc2c1cnn2C(C)(C)C` (configuration not stated): -5.45%; for `O=C(NCCc1ccccn1)c1n[nH]c2c1CCC2`: -3.81%. Then `O=C(c1ccno1)N1CC(c2nc(-c3ccco3)no2)C1`, with -11.3%; and `CC(C)CNC(=O)N1C[C@@H]2CCCN[C@@H]2C1`, with 5%; and `CC(=O)N1CCC2(C1)CN(S(=O)(=O)c1ccccc1)C2`, with 3.82%. The same measure for `Cc1ncnc2c1CCN(C(=O)c1ccoc1)CC2`: 6.73%; for `O=c1ccc(-c2cccs2)nn1CN1CCOC(c2ccccc2)C1` (configuration not stated): 7.57%. Regarding `COC(=O)COc1nc(CC(C)C)c2c(c1C#N)CCCC2`, the cytotoxicity at 10 µM came to 21.5%. The same measure for `Cc1sc(NC(=O)CN(C)S(C)(=O)=O)c(C#N)c1C`: 4.7%; for `COCCN1CCC2(CCCN(C(=O)c3cnoc3C)C2)C1=O` (configuration not stated): -23.8%; for `CS(=O)(=O)N1CCN(C(=O)c2cc(-c3ccco3)cs2)CC1`: 4.73%. The same measure for `CN(C)C(=O)CNC(=O)CCn1ncc2c(Cl)cccc21`: -4.84%; for `CS(=O)(=O)c1cnc(N2CCCC2)nc1C1CCN(C(=O)C2CC2)CC1`: 1.45%; for `O=C(c1cscn1)N1CCc2[nH]nc(Nc3ccccc3)c2C1`: 7.82%. The same measure for `CC(C)(NC(=O)Cc1ccccc1F)C(=O)O`: 3.13%; for `CC(C)c1nc(O)c2nnn(C[C@@H]3CCCN(Cc4ccsc4)C3)c2n1`: -4.6%; for `COCCn1cnnc1C1CCCN(C(C)C)C1` (configuration not stated): -27.6%. On to `Cc1noc(C)c1-c1nc(N(C)C)ncc1-c1cnccn1`, for which the cytotoxicity at 10 µM was -22.8%. The same measure for `Cc1cc(C)c(CNC(=O)NC2CCN(C(=O)C(C)C)CC2)c(C)c1`: 9.46%; for `Cc1nn(C)c(C)c1NC(=O)CNC(c1ccccc1)C1CCC1` (configuration not stated): 1.44%. Then `Cc1cccc(NC(=O)N2CCC(CO)(Nc3ccccc3)CC2)c1`, with 0.045%; and `CCOc1ccc(NCc2cnc(N3CCN(C)CC3)nc2)cn1`, with -0.512%. The same measure for `CNC(=O)CN1CCC(CN(C)Cc2ccc(C)cc2C)CC1`: 4%; for `CSCC(=O)N1CCOC(c2nc(C(C)C)n[nH]2)C1` (configuration not stated): -4.99%; for `COc1cc2nc(C)sc2cc1NC(=O)C(C)NC(N)=O` (configuration not stated): -9.93%. On to `Cc1ccccc1C(NC(=O)NCC1(O)CCC1)C1CC1` (configuration not stated), for which the cytotoxicity at 10 µM was -3.03%. The same measure for `COc1cccc(-c2cnc(CNC(C)(C)c3nc(C)cs3)o2)c1`: 11.4%.

Turning to `CCOCC(=O)NC(C)Cc1ccccc1Br` (configuration not stated), the cytotoxicity at 10 µM is -11%. Then `CC(=O)NC1(C(=O)N2CCCN(c3cccnn3)CC2)CCCCC1`, with 8.15%; and `CC(C)(C)OC(=O)NCCNC(=O)c1ccc2cc[nH]c2c1`, with -0.224%. The same measure for `O=C(NCc1nncn1C1CC1)Nc1ccc(OC2CCC2)c(F)c1`: -3.2%; for `CCNC(=O)NCc1cccc(N2CC=CC2)c1`: 5.03%; for `Cc1cnn(CC2CCCN2c2ccc(C#N)cn2)c1` (configuration not stated): 14%. The same measure for `Cc1nc(CN2CCN(C(=O)C(C(C)C)n3cncn3)CC2)cs1` (configuration not stated): -1.29%.

`Cn1nnc2cc(C(=O)NS(=O)(=O)Cc3ccc(F)cc3)ccc21`: the cytotoxicity at 10 µM was -3.7%. The same measure for `O=S(=O)(Nc1cn[nH]c1)c1ccc(Br)c(F)c1`: 0.462%; for `c1cc(N2CCSCC2)ccc1CNc1cncc2nnnn12`: 5.51%; for `CCN(Cc1ccccc1)S(=O)(=O)C1CCS(=O)(=O)CC1`: 5.44%. Regarding `CC(C)C1CN(C(=O)Nc2cnn(CC(F)F)c2)CCO1` (configuration not stated), the cytotoxicity at 10 µM worked out at 8.52%. Consider `CCn1cnnc1CCNC(=O)C(C)(C)c1cccc(Cl)c1`, for which the cytotoxicity at 10 µM is 7.76%.

Consider `Cc1csc(CNC(=O)NCC(O)c2cccc(Cl)c2)n1` (configuration not stated), for which the cytotoxicity at 10 µM is -14.6%.

For `COCc1noc(C2(c3ccc(OC)cc3)CCOCC2)n1`, the cytotoxicity at 10 µM is -22.3%. As for `CC(=O)NCCc1ccc(S(=O)(=O)N(CC(C)C)C(C)C)s1`, the cytotoxicity at 10 µM is 18.8%. With `CC(C)(C)C(=O)NCCC(=O)NS(=O)(=O)c1ccc2c(c1)OCCO2`, the cytotoxicity at 10 µM was -3.81%. In the case of `Cc1ccccc1CS(=O)(=O)CC(=O)NCc1ccccc1F`, the cytotoxicity at 10 µM was -6%. The same measure for `O=C(CC1CN(Cc2ccccc2)CCO1)NC1CCCC1` (configuration not stated): -0.394%; for `COc1cccc(-c2cc(C(=O)NCCCC(F)(F)F)[nH]n2)c1`: -13.9%.

Regarding `CCN(Cc1cn(CC2CCNCC2)nn1)CC1CCCO1` (configuration not stated), the cytotoxicity at 10 µM was -1.77%.

For the compound `Cc1nc(C2CCCNC2)cc(N(C)CCc2ccccc2)n1` (configuration not stated), the cytotoxicity at 10 µM is -1.36%.

On to `CC(C)N(CCO)C(=O)c1cc(COc2ccc3c(c2)CCCC3)on1`, for which the cytotoxicity at 10 µM is -135%. The same measure for `Cc1nn(C)c2nc(NCCCN3CCCC(C(N)=O)C3)sc12` (configuration not stated): -9.8%. The same measure for `CC[C@@]1(O)CCN(C(=O)c2cccc3cc(C)oc23)C[C@H]1O`: 4.62%; for `CC(C)CN(Cc1ccc(C(F)(F)F)nc1)Cc1cnn(C)c1`: 1.42%; for `Cc1cc(C)c2[nH]c(C(=O)NCCN3CCNC3=O)c(C)c2c1`: 2.49%. The same measure for `CCN1CCC(CC(=O)NCCc2nc(O)cc(O)n2)CC1`: -4.76%. On to `CCCc1cnc(C)nc1N1CCC(Cn2cc(CN(C)C)nn2)CC1`, for which the cytotoxicity at 10 µM is -4.4%. On to `O=C(c1ccccc1-c1nnn[nH]1)N1CCOC(C(F)(F)F)C1` (configuration not stated), for which the cytotoxicity at 10 µM is -1.67%. Then `O=C(O)CCc1cc2n(n1)CCN(Cc1ccc3[nH]ccc3c1)C2`, with -2.32%; and `COc1nc2c(cc1C(=O)NCCc1nc3ccccc3s1)CCC2`, with 5.79%; and `COCCc1noc(Cn2c(=O)[nH]c3ccccc32)n1`, with -2.03%.

Turning to `Cc1cc(C)n2nc(C(=O)N[C@H]3C[C@H]4CN(C)CCN4C3)cc2n1`, the cytotoxicity at 10 µM is -0.671%.

As to `C[C@H](N)C(=O)N1CCC(c2[nH]ncc2-c2ccccc2)CC1`, the cytotoxicity at 10 µM stood at 2.4%. As to `Cc1cccc(C(=O)N2CCN(S(C)(=O)=O)[C@@H]3CS(=O)(=O)C[C@@H]32)n1`, the cytotoxicity at 10 µM was 4.01%.

With `COc1cccn(Cc2nnc(-c3cccnc3)o2)c1=O`, the cytotoxicity at 10 µM amounted to 7.99%. The same measure for `CCN(Cc1cnn(C)c1)C[C@H]1CC[C@@H](Cc2cccc(C#N)c2)O1`: 0.194%; for `O=C(NCCc1ccncc1)c1cccc(S(=O)(=O)N[C@@H]2CCNC2)c1`: 4.93%.

As to `COc1ccccc1NC(=O)c1cc2c([nH]c1=O)CCCC2=O`, the cytotoxicity at 10 µM is -4.14%.

Turning to `Cc1cc(CNC(=O)NCc2cccs2)no1`, the cytotoxicity at 10 µM was -1.87%. The same measure for `CN(Cc1ccco1)C(=O)C1CSCN1C(=O)C1CCC1` (configuration not stated): -13.2%. Then `COCCCNC(=O)CN(C)C(=O)c1cc(Cl)ccc1O`, with -1.84%; and `CC(=O)N(Cc1noc(C2CC2)n1)C1CCN(Cc2cc(C)on2)C1` (configuration not stated), with -6.08%. As for `Cc1cnn(C2CCCN(C(=O)c3ccnc(-n4cncn4)c3)C2)c1` (configuration not stated), the cytotoxicity at 10 µM is -0.565%. Then `CCN(CCNC(=O)c1cccc(C)c1C)C1CC1`, with 3.43%; and `Cc1noc(C(C)C)c1C(=O)NCCCN1CCCCCC1=O`, with 1.91%.

Regarding `CCCc1noc(CN2CCC(N(C)Cc3nnc(C4CC4)o3)C2)n1` (configuration not stated), the cytotoxicity at 10 µM is -0.775%. Then `O=C(NCCc1ccn(-c2ccccc2)n1)N1CCCC(O)C1` (configuration not stated), with -41.8%. Consider `CN1CCN(C(=O)c2cccc(OCc3cscn3)c2)CC1`, for which the cytotoxicity at 10 µM was -6.18%.

With `CCOc1ccccc1OC1CCN(C(=O)c2ccc(=O)[nH]n2)CC1`, the cytotoxicity at 10 µM is -8.7%. As to `Cc1cc(C(=O)N2CCc3nnc(N)cc3C2)c(C)n1C1CC1`, the cytotoxicity at 10 µM was -3.71%. The same measure for `COc1c(CNCc2ccc(CN(C)C)cc2)c(C)nn1C`: 3.87%; for `CC(CN1CCOCC1)n1cncc1-c1ccc2c(c1)CCCN2C` (configuration not stated): 12.3%. Turning to `CC(C)CN1CCC2(CCCNC2)C1=O` (configuration not stated), the cytotoxicity at 10 µM is -0.184%. Then `CCOc1ccc(CN[C@@H]2COC[C@H]2c2ccc(F)cc2)cc1`, with 17.1%; and `Cc1ccoc1C(=O)N1CCc2ccc(=O)n(CCN(C)C)c2CC1`, with 1.41%; and `Cc1ccc(C(=O)N2CCC3(CC2)NC(=O)CC3c2ccccc2)cn1` (configuration not stated), with -2.47%. Then `Cn1cc(C2CC(=O)NC23CCN(Cc2ccncc2)CC3)cn1` (configuration not stated), with 13.2%; and `CNCC(=O)N1CCCC1c1n[nH]cc1-c1ccccc1F` (configuration not stated), with -0.136%. The same measure for `CNC(=O)[C@H]1C[C@@H]2CN(S(=O)(=O)Cc3ccccc3)C[C@@H]2N1C`: -5.06%; for `COc1c(CNC2CCc3c(F)cccc32)c(C)nn1C` (configuration not stated): 0.665%. Take `CS(=O)(=O)NC[C@H]1OC[C@@H]2CCN(Cc3ccc(F)cc3)C[C@@H]21`: the cytotoxicity at 10 µM is -2.26%. Then `O=C(C1CC1)N1CC2(CCN(CC3CC3)CC2)c2cc(F)ccc21`, with 0.64%; and `Cc1cccc(CN2CC3(CCN(Cc4ccco4)CC3)OCC2=O)n1`, with 8.1%.
